Data as given in ChEMBL document CHEMBL4406863, “Effective Virtual Screening Strategy toward heme-containing proteins: Identification of novel IDO1 inhibitors” (Eur J Med Chem, 2019).
The source made the active and inactive calls. The calls are words filed in the database; no cut-off is given here.

Tests used:
Mus musculus [1] = assay: Induction of apoptosis in BALB/c mouse xenografted with CT26 cells assessed as nuclear chromatin margination at 50 mg/kg via oral gavage for 17 days by H&E staining based analysis; format: functional, organism-based
In short: (§1)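 Tumor tissue from the 17-day CT26/BALB/c gavage study stained with hematoxylin and eosin. Nuclei, cytoplasm and cell morphology assessed by microscopy.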

[2] = target: Indoleamine 2,3-dioxygenase 1 (Mus musculus) (UniProt P28776); assay: Reversal of IDO1-mediated immunosuppression in mouse CT26 co-cultured with T-cells assessed as ConA- stimulated differentiation of Treg cells at 0.3 uM measured after 48 hrs by FOXP3-APC based flow cytometry analysis (reference value: 11.4 %)
[3] = target: Indoleamine 2,3-dioxygenase 1 (Mus musculus) (UniProt P28776); assay: Reversal of IDO1-mediated immunosuppression in mouse CT26 co-cultured with T-cells assessed as increase in IFN-gamma production measured after 48 hrs by ELISA
In short: (§2)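 CT26 cells (1 × 10^5/well) exposed to compound ([…]) in medium with […] for 48 h. BALB/c splenic T cells resuspended in a 1:1 mix of this supernatant and RPMI/10% FBS with […] for 48 h. IFN-γ measured by ELISA; proliferation by MTT (1 mg/mL, 4 h, 37 °C, DMSO, 570 nm). Three replicate wells, mean ± SEM.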

[4] = Cytotoxicity against human HeLa cells assessed as survival rate at 30 uM incubated for 24 hrs by MTT assay relative to control; format: cell-based; settings: read-out: Activity
HeLa = assay: Effect on IDO1 expression in IFN-gamma-stimulated human HeLa cells at 3 times IDO1 IC50 for 24 hrs by western blot analysis; format: functional, cell-based
In short: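 HeLa cells (2 × 10^5/well) exposed to human IFN-γ 100 ng/mL with or without compound for 24 h. Lysis in 50 mM Tris-HCl pH 8.0 with detergents and protease inhibitors, then 10% SDS-PAGE and PVDF transfer. Membrane blocked with 5% milk and probed with anti-IDO antibody and HRP secondary; band intensity quantified.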

[5] = target: Tryptophan 2,3-dioxygenase (Homo sapiens) (UniProt P48775); assay: Inhibition of IFN-gamma-induced human TDO2 transfected in HeLa cells at 10 times IDO1 IC50 concentration using L-tryptophan as substrate incubated for 24 hrs relative to control; format: cell-based
In short: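 HeLa cells transfected for 24 h with a human TDO2 plasmid, then reseeded at 5 × 10^3/well. After 6 h, IFN-γ and compounds added in medium with […] for 24 h. Supernatant treated with 6.1 N TCA at 50 °C for 30 min and centrifuged; kynurenine read with p-dimethylaminobenzaldehyde at 480 nm.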

[6] = target: Indoleamine 2,3-dioxygenase 1 (Mus musculus) (UniProt P28776); assay: Reversal of IDO1-mediated immunosuppression in mouse CT26 co-cultured with T-cells assessed as increase in T cell proliferation measured after 48 hrs by MTT assay; in short: as §2
Mus musculus [7] = assay: Induction of apoptosis in BALB/c mouse xenografted with CT26 cells assessed as cell shrinkage at 50 mg/kg via oral gavage for 17 days by H&E staining based analysis; format: functional, organism-based; in short: as §1
CT26 [8] = assay: Antitumor activity against mouse CT26 cells xenografted in BALB/c mouse assessed as decrease in tumour growth at 50 mg/kg, po via gavage for 17 days by vernier caliper method; format: functional, organism-based
[9] = target: Indoleamine 2,3-dioxygenase 1 (Homo sapiens, UniProt P14902); assay: Inhibition of IDO1 in IFN-gamma stimulated human HeLa cells assessed as reduction in kynurenine production using L-tryptophan as substrate incubated for 24 hrs; format: cell-based
Mus musculus [10] = assay: Induction of apoptosis in BALB/c mouse xenografted with CT26 cells assessed as nuclear chromatin condensation at 50 mg/kg via oral gavage for 17 days by H&E staining based analysis; format: functional, organism-based; in short: as §1
Mus musculus [11] = assay: Decrease in FOXP3-postive T cells in BALB/c mouse xenografted with CT26 cells at 50 mg/kg via oral gavage for 17 day by immunohistochemical analysis; format: functional, organism-based
In short: (§3)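 Paraffin sections of CT26 tumors from the 17-day BALB/c study. Sections deparaffinized, rehydrated and treated with 2% H2O2. Blocked with 3% goat serum, then incubated 2 h at room temperature with the specific primary antibody. Detection with streptavidin-HRP for 40 min and DAB, hematoxylin counterstain, microscopic imaging.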

Mus musculus [12] = assay: Induction of apoptosis in BALB/c mouse xenografted with CT26 cells assessed as decrease in PCNA expression at 50 mg/kg via oral gavage for 17 days by immunohistochemistry analysis; format: functional, organism-based; in short: as §3
Mus musculus [13] = assay: Increase in IFN-gamma expression in BALB/c mouse xenografted with CT26 cells at 50 mg/kg via oral gavage for 17 day by immunohistochemical analysis; format: functional, organism-based; in short: as §3
[14] = Toxicity in BALB/c mouse xenografted with mouse CT26 cells assessed as effect on body weight at 50 mg/kg, po via gavage for 17 days and measured at day 17; format: organism-based; settings: in vivo, 408 h
Mus musculus [15] = assay: Increase in Granzyme B expression in BALB/c mouse xenografted with CT26 cells at 50 mg/kg via oral gavage for 17 day by immunohistochemical analysis; format: functional, organism-based; in short: as §3
Mus musculus [16] = assay: Induction of apoptosis in BALB/c mouse xenografted with CT26 cells at 50 mg/kg via oral gavage for 17 days by TUNEL assay; format: functional, organism-based
In short: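 TUNEL staining of tumor sections from the 17-day CT26/BALB/c study. Apoptotic nuclei scored by fluorescence microscopy under a FITC filter (green).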

CT26 [17] = assay: Antitumor activity against mouse CT26 cells xenografted in immunodeficient BALB/c nude mouse assessed as reduction in tumour growth at 50 mg/kg, po via gavage for 10 days by vernier caliper method; format: functional, organism-based
In short: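 BALB/c nude mice carrying subcutaneous CT26 tumors (1 × 10^6 cells, armpit). Randomized 3 days post-implant into vehicle or treatment groups (n = 6). Oral gavage given on days 1–10; 5-Fu served as reference. Tumor volume and body weight recorded, and tumors weighed after sacrifice.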

CT26 [18] = assay: Antitumor activity against mouse CT26 cells xenografted in BALB/c mouse assessed as decrease in tumour weight at 50 mg/kg, po via gavage for 17 days by vernier caliper method relative to control; format: functional; settings: 408 h
[19] = target: Indoleamine 2,3-dioxygenase 1 (Mus musculus) (UniProt P28776); assay: Reversal of IDO1-mediated immunosuppression in mouse CT26 co-cultured with T-cells assessed as increase in IFN-gamma production measured after 48 hrs by ELISA relative to control; in short: as §2
Mus musculus [20] = assay: Increase in infiltrating CD8-positive T cells in BALB/c mouse xenografted with CT26 cells at 50 mg/kg via oral gavage for 17 day by immunohistochemical analysis; format: functional, organism-based; in short: as §3
CT26 [21] = assay: Antitumor activity against mouse CT26 cells xenografted in immunodeficient BALB/c nude mouse assessed as reduction in tumour growth at 25 mg/kg, ip administered every two days for 17 days and measured at day 17 by vernier caliper method; format: functional, organism-based

Sequence of Indoleamine 2,3-dioxygenase 1 (Mus musculus) (P28776 whole entry, looked up): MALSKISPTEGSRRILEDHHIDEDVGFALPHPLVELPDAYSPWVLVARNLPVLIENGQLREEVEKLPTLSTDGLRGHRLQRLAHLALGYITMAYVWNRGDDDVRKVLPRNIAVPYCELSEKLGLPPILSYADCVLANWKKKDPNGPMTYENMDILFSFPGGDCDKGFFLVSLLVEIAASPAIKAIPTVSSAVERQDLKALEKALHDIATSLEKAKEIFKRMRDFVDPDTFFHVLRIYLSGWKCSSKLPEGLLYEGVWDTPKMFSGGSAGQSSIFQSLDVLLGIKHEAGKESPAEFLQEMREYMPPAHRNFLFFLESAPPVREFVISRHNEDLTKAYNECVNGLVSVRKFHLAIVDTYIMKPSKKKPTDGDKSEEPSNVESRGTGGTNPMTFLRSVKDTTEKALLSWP
Sequence of Tryptophan 2,3-dioxygenase (Homo sapiens) (P48775 whole entry, looked up): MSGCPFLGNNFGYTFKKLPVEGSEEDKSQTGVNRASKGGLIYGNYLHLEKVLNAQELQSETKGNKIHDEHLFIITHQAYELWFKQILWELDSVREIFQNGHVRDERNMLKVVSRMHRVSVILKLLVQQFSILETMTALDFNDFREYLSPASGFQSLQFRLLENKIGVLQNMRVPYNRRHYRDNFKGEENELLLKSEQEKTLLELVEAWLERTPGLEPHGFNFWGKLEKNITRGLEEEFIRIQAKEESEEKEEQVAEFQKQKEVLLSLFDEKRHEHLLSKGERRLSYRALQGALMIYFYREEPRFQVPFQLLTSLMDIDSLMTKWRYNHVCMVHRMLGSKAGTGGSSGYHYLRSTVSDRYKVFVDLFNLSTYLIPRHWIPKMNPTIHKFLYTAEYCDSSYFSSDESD
Sequence of Indoleamine 2,3-dioxygenase 1 (P14902 whole entry): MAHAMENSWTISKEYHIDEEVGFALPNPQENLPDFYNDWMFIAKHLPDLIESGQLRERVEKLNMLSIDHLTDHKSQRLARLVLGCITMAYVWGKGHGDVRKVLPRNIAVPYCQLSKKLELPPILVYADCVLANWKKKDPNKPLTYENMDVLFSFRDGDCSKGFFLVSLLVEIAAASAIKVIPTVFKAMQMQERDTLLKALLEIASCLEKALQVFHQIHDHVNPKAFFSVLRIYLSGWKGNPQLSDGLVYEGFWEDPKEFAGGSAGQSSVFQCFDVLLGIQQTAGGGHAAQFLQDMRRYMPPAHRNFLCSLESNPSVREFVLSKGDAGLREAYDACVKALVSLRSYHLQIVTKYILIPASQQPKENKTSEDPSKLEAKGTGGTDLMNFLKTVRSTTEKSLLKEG

Row | Structure (SMILES) | viability at 24 h, 30 µM [4] [%] | IC50 [9] [µM] | further results
1 | COc1ccc(NC(=O)Cn2cnc3scc(-c4ccc(C)cc4)c3c2=O)cc1 | 107 | 3.2 | Activity (Mus musculus [1]): Active; Activity [2]: 10.8%; Activity [3]: Active; Activity (HeLa): inactive; inhibition [5]: < 20%; Activity [6]: Active; Activity (Mus musculus [7]): Active; inhibition (CT26 [8]): Active; Activity (Mus musculus [10]): Active
2 | CCC(Nc1ccc(Cl)cc1C)C(=O)N/N=C/c1ccccc1 (stereo not drawn) |  |  | Activity (Mus musculus [1]): Active; Activity [2]: 5.9%; Activity (Mus musculus [11]): Active; Activity (Mus musculus [12]): Active; Activity (Mus musculus [13]): Active; Activity [14]: Non-Toxic; Activity (Mus musculus [15]): Active; Activity (Mus musculus [16]): Active; Activity (HeLa): inactive; inhibition [5]: < 20%; Activity [6]: Active; Activity (Mus musculus [7]): Active; Activity (CT26 [17]): inactive; inhibition in vivo at 50 mg/kg (CT26 [18]): 36%; fold change (FC) [19]: 2; inhibition (CT26 [8]): Active; Activity (Mus musculus [20]): Active; Activity (Mus musculus [10]): Active
3 | Cc1ccc(NCc2nnc3n2N=C(c2ccc(Cl)cc2)CS3)cc1 | 100 |  | 
4 | Oc1ccccc1CN1CCCC(c2n[nH]cc2-c2ccc(Cl)cc2)C1 (stereo not drawn) | 101 | 18.6 | 
5 | CCOc1ccc(/C=N/NC(=O)c2c(O)ccc3ccccc23)cc1 | 112 | 27.3 | 
6 | CCC(Nc1ccc(Cl)cc1C)C(=O)N/N=C/c1cccc2ccccc12 (stereo not drawn) |  | 2.2 | 
7 | O=C(Cn1cnc2scc(-c3ccc(F)cc3)c2c1=O)NC(=O)NCc1ccccc1 | 100 | > 30 | 
8 | COc1ccc(CC(=O)N/N=C/c2c(O)ccc3ccccc23)cc1 | 91 | > 30 | 
9 | COc1cccc(NCc2nnc3n2N=C(c2ccc(Br)cc2)CS3)c1 | 101 | 20.6 | 
10 | c1ccc(C2=Nn3c(CN4CCc5ccccc54)nnc3SC2)cc1 | 98 | > 30 | 
11 | O=C(N/N=C/c1c(O)ccc2ccccc12)Nc1ccccc1 | 102 | > 30 | 
12 | Cc1ccc(-c2csc3ncn(CC(=O)Nc4cccc5ccccc45)c(=O)c23)cc1 | 99 | 20.1 | 
13 | O=C(Cn1cnc2scc(-c3ccc(Cl)cc3)c2c1=O)NCc1ccco1 | 108 | 12.4 | 
14 | O=C(N/N=C/c1c(O)ccc2ccccc12)C(=O)Nc1cccc(C(F)(F)F)c1 | 59 |  | 
15 | CCC(Nc1ccc(Cl)cc1C)C(=O)N/N=C/c1ccccc1O (stereo not drawn) |  |  | Activity (HeLa): inactive; inhibition [5]: < 20%
16 | NS(=O)(=O)c1ccc(NC(=O)Cn2cnc3scc(-c4ccco4)c3c2=O)cc1 | 77 |  | 
17 | COc1ccccc1N(CC(=O)N/N=C/c1c(O)ccc2ccccc12)S(C)(=O)=O | 89 | > 30 | 
18 | COc1ccc(NC(=O)Cn2cnc3scc(-c4ccc(OC)c(OC)c4)c3c2=O)cc1 | 101 | 5.6 | 
19 | COc1ccccc1NCC(=O)N/N=C/c1c(O)ccc2ccccc12 | 114 | 8.6 | 
20 | COc1ccccc1C(=O)N/N=C/c1c(O)ccc2ccccc12 | 100 | 11.3 | 
21 | CCOc1ccc(NCc2nnc3n2N=C(c2cccs2)CS3)cc1 | 101 | > 30 | 

Row | Structure (SMILES) | viability at 24 h, 30 µM [4] [%] | IC50 [9] [µM] | further results
22 | Fc1ccc(C2=Nn3c(CNc4ccc5c(c4)OCO5)nnc3SC2)cc1 | 100 |  | 
23 | O=C(Cc1ccccc1)N/N=C/c1c(O)ccc2cc([N+](=O)[O-])ccc12 | 108 | 4.8 | Activity (HeLa): inactive; inhibition [5]: < 20%
24 | CCNC(=O)C(=O)N/N=C/c1c(O)ccc2ccccc12 | 102 | > 30 | 
25 | Cc1nc2ccccc2n1Cc1nnc2n1N=C(c1ccc(Cl)cc1)CS2 | 85 |  | 
26 | NS(=O)(=O)NCCNc1nonc1/C(=N/O)Nc1ccc(F)c(Br)c1 |  |  | inhibition [5]: < 20%
27 | NS(=O)(=O)NCCNc1nonc1C(=NO)Nc1ccc(F)c(Br)c1 [EPACADOSTAT] | 92 |  | 
28 | OC(CC1c2ccccc2-c2cncn21)C1CCCCC1 (stereo not drawn) |  |  | inhibition [5]: < 20%
29 | O=C(Cc1ccc([N+](=O)[O-])cc1)N/N=C/c1c(O)ccc2ccccc12 | 106 | 10.3 | 
30 | O=C(CSc1ccc(Cl)cc1)N/N=C/c1c(O)ccc2ccccc12 | 106 | 6 | 
31 | CCC(Nc1ccc(Cl)cc1C)C(=O)N/N=C/c1c(O)ccc2ccccc12 (stereo not drawn) | 105 | 2.1 | Activity [2]: 6.7%; Activity (HeLa): inactive; Activity [6]: Active
32 | Cc1ccccc1NC(=O)c1cc2ccccc2c(/C=N/Nc2nc3ccccc3s2)c1O | 101 |  | 
33 | Oc1ccc2ccccc2c1/C=N/Nc1nccs1 | 99 | > 30 | 
34 | Cc1ccc(C2=Nn3c(CNc4ccc(F)cc4)nnc3SC2)cc1 | 110 |  | 
35 | Cc1ccc(OCC(=O)N/N=C/c2c(O)ccc3ccccc23)c(C)c1 | 80 | > 30 | 
36 | COc1cccc(NCc2nnc3n2N=C(c2cccc(OC)c2)CS3)c1 | 104 | > 30 | 
37 | CN(C)c1ccc(C(=O)N/N=C/c2c(O)ccc3ccccc23)cc1 | 114 | 21.1 | 
38 | O=C(Cn1cnc2scc(-c3ccccc3)c2c1=O)NC(=O)Nc1ccccc1 | 85 | > 30 | 
39 | Cc1sc2ncn(CC(=O)NCc3ccccc3)c(=O)c2c1-c1ccc(Br)cc1 | 84 |  | 
40 | CN(C)c1ccc(/C=C(/NC(=O)c2ccccc2Cl)C(=O)N/N=C/c2c(O)ccc3ccccc23)cc1 | 66 |  | 
41 | O=c1[nH]cc(F)c(=O)[nH]1 |  |  | Activity (CT26 [21]): Active
